Published values of several laboratories.
Protocols differ between the studies behind these lines.
MTNR1A: Melatonin receptor type 1A (MTNR1A, Homo sapiens, UniProt P48039)

Nc1ncc(-c2nc(N3CCOCC3)nc(N3CCOCC3)n2)c(C(F)F)n1
remaining binding (Serine/threonine-protein kinase SIK3 (SIK3, Homo sapiens, UniProt Q9Y2K2); binding, competition with immobilised ligand; 10 µM): 72%

COCc1c(-c2cc3cc(C)cc(OC)c3s2)c2c(N)ncnn2c1CN1CCNC(=O)C1
inhibition (5-hydroxytryptamine receptor 2C (HTR2C, Homo sapiens, UniProt P28335); ligand displacement, radioligand; 10 µM): 30%

COc1ccc2cccc(C(CO)CNC(=O)CF)c2c1 (centres unmarked)
Emax (MTNR1A; β-arrestin recruitment, agonist; CHO-K1; 90 min): 101%

CCN(CC)CCCC[C@H](NC(=O)[C@H](CC(C)C)NC(=O)[C@H](C)NC(=O)[C@H](Cc1ccccc1)NC(=O)c1ccc(C(C)(C)C)cc1)C(=O)N[C@@H](CO)C(=O)OC
ΔTm (BRWD3 (Homo sapiens, UniProt Q6RI45); thermal stability, DSF; 25 µM): -0.57 °C

COc1ncccc1-c1cnn2ccc(N3CCN(C(=O)OC(C)C)CC3)nc12
remaining binding (Activin receptor type-2B (ACVR2B, Homo sapiens, UniProt Q13705); binding, competition with immobilised ligand; 1 µM): 69%

COc1ccc2[nH]cc(CCNC(=O)CI)c2c1
Emax (MTNR1A; β-arrestin recruitment, agonist; CHO-K1; 90 min): 92%

Cc1nn(C)cc1-c1nc2c(N3CCN(Cc4ccc(Cl)cc4)CC3)c(Cl)cnc2[nH]1
remaining binding (Receptor-type tyrosine-protein kinase FLT3 (FLT3, Homo sapiens, UniProt P36888, K663Q); binding, competition with immobilised ligand; 1 µM): 0.8%

C#Cc1n[nH]c2c(-c3cn([C@@H](C)c4ccccn4)c(=O)[nH]c3=O)cc(F)cc12
inhibition (Aurora kinase C (AURKC, Homo sapiens, UniProt Q9UQB9); enzyme activity, inhibitor; 0.1 µM): 1.4%
